Laboratory results reported in ChEMBL document CHEMBL3244397, “New dopaminergic and potential anti-parkinson compounds, N,N-disubstituted beta-(3,4-dihydroxyphenyl)ethylamines” (J Med Chem, 1978).

Columns and labels:
[1] = test system: Mus musculus; test: Antiparkinsonian activity in caudectomized mouse assessed as duration of curvature at 0.087 umol/g, ip; type: functional
In short: (§1)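 Hydrochlorides in 0.9% saline (0.4-0.6 mL) were given ip in random groups of six, with 5-6-day intervals between retests. A blinded observer recorded onset and duration of asymmetric posture; mean and SE per six mice.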

[2] = test system: Mus musculus; test: Antiparkinsonian activity in caudectomized mouse assessed as duration of curvature at 0.348 umol/g, ip; type: functional; in short: as §1
[3] = test system: Mus musculus; test: Antiparkinsonian activity in caudectomized mouse assessed as onset of curvature at 0.348 umol/g, ip; type: functional; in short: as §1
[4] = test system: Rattus norvegicus; test: Antiparkinsonian activity in Nigra-lesioned rat assessed as number of turns per 98 mins at 0.087 umol/g, ip; type: functional
In short: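 Male Sprague-Dawley rats given 6-hydroxydopamine stereotaxically into the right substantia nigra. Used ≥4 weeks post-lesion if they rotated away from the lesion after reference agonist (1.0 µg/g ip). Compounds given ip as hydrochloride salts in 0.9% saline, […], to the same six rats at 5-day intervals. Turns counted in automatic rotometers. Mean ± SE of total turns and duration.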

[5] = test system: Mus musculus; test: Antiparkinsonian activity in caudectomized mouse assessed as onset of curvature at 0.087 umol/g, ip; type: functional; in short: as §1
[6] = test system: Rattus norvegicus; test: Antiparkinsonian activity in Nigra-lesioned rat assessed as number of turns per 45 mins at 0.087 umol/g, ip; type: functional
In short: (§2)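 Male Sprague-Dawley rats given 6-hydroxydopamine stereotaxically into the right substantia nigra. Used ≥4 weeks later if they turned away from the lesion after la (1.0 µg/g). The same six rats were dosed ip at 5-day intervals as hydrochloride in 0.9% saline; a saline-injected rat served as control. Turns were counted in automatic rotometers; mean and SE of total turns and duration.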

[7] = test system: Mus musculus; test: Antiparkinsonian activity in caudectomized mouse assessed as duration of curvature at 0.435 umol/g, ip; type: functional; in short: as §1
[8] = test system: Mus musculus; test: Antiparkinsonian activity in caudectomized mouse assessed as duration of curvature at 0.174 umol/g, ip; type: functional; in short: as §1
[9] = test system: Mus musculus; test: Antiparkinsonian activity in caudectomized mouse assessed as onset of curvature at 0.174 umol/g, ip; type: functional; in short: as §1
[10] = test system: Rattus norvegicus; test: Antiparkinsonian activity in Nigra-lesioned rat assessed as number of turns per 79 mins at 0.087 umol/g, ip; type: functional; in short: as §2
[11] = test system: Mus musculus; test: Antiparkinsonian activity in caudectomized mouse assessed as duration of curvature at 0.305 umol/g, ip; type: functional; in short: as §1
[12] = test system: Mus musculus; test: Toxicity in caudectomized mouse assessed as mortality at 0.305 umol/g, ip; type: organism-based; conditions: in vivo
In short: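 Caudectomized mice, screened for postural response to la (1.0 µg/g), received hydrochloride ip in 0.9% saline. Deaths during behavioural observation were recorded; in one case eight mice were tested.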

[13] = test system: Rattus norvegicus; test: Antiparkinsonian activity in Nigra-lesioned rat assessed as number of turns at 0.348 umol/g, ip; type: functional; in short: as §2
[14] = test system: Rattus norvegicus; test: Antiparkinsonian activity in Nigra-lesioned rat assessed as number of turns per 48 mins at 0.087 umol/g, ip; type: functional; in short: as §2
[15] = test system: Rattus norvegicus; test: Antiparkinsonian activity in Nigra-lesioned rat assessed as number of turns per 83 mins at 0.003 umol/g, ip; type: functional; in short: as §2
[16] = test system: Mus musculus; test: Antiparkinsonian activity in caudectomized mouse assessed as onset of curvature at 0.003 umol/g, ip; type: functional; in short: as §1
[17] = test system: Mus musculus; test: Antiparkinsonian activity in caudectomized mouse assessed as duration of curvature at 0.003 umol/g, ip; type: functional; in short: as §1

With `CN(CCc1ccccc1)CCc1ccc(O)c(O)c1.Cl` as the compound, how does the Time [1] read?
Its Time is 0 min.

And the Time [2]?
Its Time is 21.2 min.

What about the Time [3] of the same compound?
The Time was 6.7 min.

How did the Time [1] turn out when `CCCN(CCc1ccccc1)CCc1ccc(O)c(O)c1.Cl` was run?
The Time was 15.4 min.

And the Activity [4]?
Its Activity is 1065.

What about the Time [5] of the same compound?
The Time was 5 min.

For `CCCCN(CCC)CCc1ccc(O)c(O)c1.Cl`, which Time [1] is on record?
Its Time is 6.5 min.

And the Activity [6]?
Its Activity is 552.

And the Time [5]?
The Time was 4.6 min.

`CCCCN(CCCC)CCc1ccc(O)c(O)c1.Cl` was tested. Which Time [7] did it give?
Its Time is 0 min.

What about the Time [2] of the same compound?
Its Time is 0 min.

For `CCCCCNCCc1ccc(O)c(O)c1.Cl`, which Time [2] is on record?
The Time was 0 min.

With `CCCCCN(C)CCc1ccc(O)c(O)c1.Cl` as the compound, how does the Time [1] read?
Its Time is 0 min.

What about the Time [2] of the same compound?
Its Time is 20.6 min.

And the Time [3]?
Its Time is 14.6 min.

And the Time [8]?
Its Time is 2.5 min.

And the Time [9]?
The Time was 3.8 min.

With `CCCCCN(CCC)CCc1ccc(O)c(O)c1.I` as the compound, how does the Activity [10] read?
The Activity was 628.

And the Time [1]?
The Time was 14 min.

What about the Time [5] of the same compound?
Its Time is 4.2 min.

What does the source list for `CCCCCN(CCCCC)CCc1ccc(O)c(O)c1.Cl`?
Time [11]: 0 min; Activity [12]: Toxic

How did the Time [2] turn out when `CC(C)CNCCc1ccc(O)c(O)c1.Cl` was run?
Its Time is 0 min.

With `CC(C)CN(C)CCc1ccc(O)c(O)c1.Cl` as the compound, how does the Time [1] read?
The Time was 0 min.

And the Time [2]?
The Time was 31.8 min.

What about the Time [3] of the same compound?
The Time was 3.6 min.

What about the Time [8] of the same compound?
Its Time is 2.8 min.

And the Time [9]?
The Time was 4 min.

With `CCCN(CCc1ccc(O)c(O)c1)CC(C)C.Cl` as the compound, how does the Time [1] read?
Its Time is 10 min.

What about the Time [5] of the same compound?
The Time was 3.9 min.

With `Cl.Oc1ccc(CCNCCc2ccccc2)cc1O` as the compound, how does the Time [2] read?
The Time was 0 min.

Which results are given for `CCCCN(CCC)CCc1ccc2c(c1)OCO2.Cl`?
Time [2]: 0 min; Activity [13]: 0

Which results are given for `CCCCN(CCC)CCc1ccc(O)c(O)c1.I`?
Time [1]: 6.7 min; Activity [14]: 457; Time [5]: 3.5 min

With `CN1CCc2cccc3c2[C@H]1Cc1ccc(O)c(O)c1-3` [APOMORPHINE] as the compound, how does the Activity [15] read?
The Activity was 828.

And the Time [16]?
The Time was 5 min.

What about the Time [17] of the same compound?
Its Time is 14.2 min.
